Measurements from ChEMBL document CHEMBL4145534, “Computer-aided insights into receptor-ligand interaction for novel 5-arylhydantoin derivatives as serotonin 5-HT7 receptor agents with antidepressant activity” (Eur J Med Chem, 2018).

Legend:
[1] = tested on: Mus musculus; test: Anxiolytic-like activity in Swiss albino mouse assessed as number of punished crossings at 40 mg/kg, ip administered 60 mins prior to test and measured post 3 secs of electric shock by four-plate test (reference value: 3.8 to 4 /min); assay type: functional
[2] = tested on: Mus musculus; test: Anxiolytic-like activity in Swiss albino mouse assessed as number of punished crossings at 20 mg/kg, ip administered 60 mins prior to test and measured post 3 secs of electric shock by four-plate test (reference value: 3.8 to 4 /min); assay type: functional
[3] = biological target: T1, Adrenergic receptor alpha-1 (Rattus norvegicus, UniProt P15823+P23944+P43140); test: Displacement of [3H]-prazosin from alpha1-adrenergic receptor in rat brain cortex after 30 mins by Microbeta scintillation counting method
T1 sequence (P15823 whole entry): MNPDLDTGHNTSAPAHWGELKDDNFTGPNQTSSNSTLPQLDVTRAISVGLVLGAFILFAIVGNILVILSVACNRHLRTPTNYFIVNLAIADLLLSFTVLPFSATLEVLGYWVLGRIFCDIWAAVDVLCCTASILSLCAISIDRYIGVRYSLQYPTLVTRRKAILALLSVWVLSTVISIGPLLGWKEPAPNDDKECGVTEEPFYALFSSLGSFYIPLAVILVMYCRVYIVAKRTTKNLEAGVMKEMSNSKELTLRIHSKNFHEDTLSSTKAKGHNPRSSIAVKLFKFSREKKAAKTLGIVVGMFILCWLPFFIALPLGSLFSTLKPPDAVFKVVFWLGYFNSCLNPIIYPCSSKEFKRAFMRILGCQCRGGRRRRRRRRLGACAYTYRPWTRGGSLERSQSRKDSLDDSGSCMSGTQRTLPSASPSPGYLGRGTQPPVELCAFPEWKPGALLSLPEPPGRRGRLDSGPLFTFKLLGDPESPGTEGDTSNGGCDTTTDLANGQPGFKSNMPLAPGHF
T1 sequence (P23944 whole entry): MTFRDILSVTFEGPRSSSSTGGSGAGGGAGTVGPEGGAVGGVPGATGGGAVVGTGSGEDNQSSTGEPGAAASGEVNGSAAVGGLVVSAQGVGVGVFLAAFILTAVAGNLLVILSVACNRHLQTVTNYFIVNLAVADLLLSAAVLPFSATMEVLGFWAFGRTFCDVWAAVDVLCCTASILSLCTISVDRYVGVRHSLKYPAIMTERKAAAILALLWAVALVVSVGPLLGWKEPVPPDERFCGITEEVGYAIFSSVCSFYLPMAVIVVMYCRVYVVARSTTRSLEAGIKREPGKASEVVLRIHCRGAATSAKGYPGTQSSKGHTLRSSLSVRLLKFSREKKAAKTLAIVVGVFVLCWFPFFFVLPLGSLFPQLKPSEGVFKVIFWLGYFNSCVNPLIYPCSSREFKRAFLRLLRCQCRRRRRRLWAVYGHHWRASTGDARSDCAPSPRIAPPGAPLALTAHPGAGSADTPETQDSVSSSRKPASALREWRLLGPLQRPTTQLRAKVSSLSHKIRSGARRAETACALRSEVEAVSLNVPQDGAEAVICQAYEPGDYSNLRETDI
T1 sequence (P43140 whole entry): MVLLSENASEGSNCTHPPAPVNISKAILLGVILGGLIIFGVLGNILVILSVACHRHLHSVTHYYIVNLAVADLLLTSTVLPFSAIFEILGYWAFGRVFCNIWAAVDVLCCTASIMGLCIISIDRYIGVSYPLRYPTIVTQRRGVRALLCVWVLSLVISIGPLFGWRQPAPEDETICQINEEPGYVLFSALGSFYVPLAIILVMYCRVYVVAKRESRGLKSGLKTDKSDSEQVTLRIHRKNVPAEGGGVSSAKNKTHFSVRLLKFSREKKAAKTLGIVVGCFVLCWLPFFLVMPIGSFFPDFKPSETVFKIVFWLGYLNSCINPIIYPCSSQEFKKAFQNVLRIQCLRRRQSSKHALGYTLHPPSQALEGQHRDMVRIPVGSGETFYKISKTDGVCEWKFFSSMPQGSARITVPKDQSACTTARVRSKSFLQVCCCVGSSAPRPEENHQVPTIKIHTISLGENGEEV

[4] = tested on: Mus musculus; test: Antidepressant like activity in Swiss albino mouse assessed as immobility time at 5 mg/kg, ip administered 60 mins prior to test and measured last 4 mins of 6 mins test by forced swimming test (reference value: 159.78 to 183.56 secs); assay type: functional
[5] = tested on: Mus musculus; test: Antidepressant like activity in Swiss albino mouse assessed as immobility time at 20 mg/kg, ip administered 60 mins prior to test and measured last 4 mins of 6 mins test by forced swimming test (reference value: 159.78 to 183.56 secs); assay type: functional
[6] = tested on: Mus musculus; test: Anxiolytic-like activity in Swiss albino mouse assessed as number of punished crossings at 10 mg/kg, ip administered 60 mins prior to test and measured post 3 secs of electric shock by four-plate test (reference value: 3.8 to 4 /min); assay type: functional
[7] = tested on: Mus musculus; test: Antidepressant like activity in Swiss albino mouse assessed as immobility time at 10 mg/kg, ip administered 60 mins prior to test and measured last 4 mins of 6 mins test by forced swimming test (reference value: 159.78 to 183.56 secs); assay type: functional
[8] = tested on: Mus musculus; test: Effect on spontaneous locomotor activity in Swiss albino mouse at 20 mg/kg, ip administered 60 mins prior to test and measured for 3 to 6 mins; assay type: ADME, organism-based; details: in vivo
In short: (§1)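 Male Swiss Albino mice given compound or vehicle (1% Tween 80, 10 ml/kg) i.p. 60 min before test. Each mouse placed alone in a cage for 30 min habituation. Ambulation (photobeam channel crossings) then recorded over a 3–6 min session. Means ± SEM.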

[9] = tested on: Mus musculus; test: Anxiolytic-like activity in Swiss albino mouse assessed as number of punished crossings at 5 mg/kg, ip administered 60 mins prior to test and measured post 3 secs of electric shock by four-plate test (reference value: 3.8 to 4 /min); assay type: functional
[10] = tested on: Mus musculus; test: Antidepressant like activity in Swiss albino mouse assessed as decrease in immobility time at 10 mg/kg, ip administered 60 mins prior to test and measured last 4 mins of 6 mins test by forced swimming test relative to control; assay type: functional; design: scale not given: the % may be the effect or the level left
[11] = tested on: Mus musculus; test: Effect on spontaneous locomotor activity in Swiss albino mouse at 10 mg/kg, ip administered 60 mins prior to test and measured for 3 to 6 mins; assay type: ADME, organism-based; details: in vivo; in short: as §1
[12] = species: Homo sapiens; test: Selectivity ratio of Ki for human D2L receptor expressed in HEK293 cell membranes to Ki for human 5HT7BR expressed in HEK293 cell membranes; assay type: cell-based
In short: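 Membranes from HEK293 cells stably expressing human 5-HT1A, 5-HT7b or D2L receptors. Buffers all 50 mM Tris HCl with 4 mM MgCl2 and 0.1% ascorbate. 5-HT1A: 0.1 mM EDTA, 10 µM pargyline, 2.5 nM [3H]-8-OH-DPAT, room temperature. 5-HT7b: 10 µM pargyline, 0.8 nM [3H]-5-CT, 37°C. D2L: EDTA, NaCl, KCl, CaCl2, 2.5 nM [3H]-raclopride, 37°C. Incubation 1 h; nonspecific binding 10 µM 5-HT (haloperidol for D2L). Seven concentrations (10^-10–10^-4 M) in triplicate; filtration; Ki by Cheng-Prusoff; at least two experiments.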

| SMILES | Activity [1] | Activity [2] | Ki [3] | Time [4] | Time [5] | Activity [6] | Time [7] | Activity [8] | Activity [9] | Activity [10] | Activity [11] | Ratio Ki [12] |
| --- | --- | --- | --- | --- | --- | --- | --- | --- | --- | --- | --- | --- |
| CC1(c2ccc(Br)cc2)NC(=O)N(CC(O)CN2CCN(c3ccccc3C#N)CC2)C1=O.Cl (racemic) | 4.3 min⁻¹ | 3.7 min⁻¹ | 0.2 µM | 156.33 s | 55.33 s | 3.9 min⁻¹ | 136.63 s | Non-Toxic | – | – | – | – |
| COc1ccccc1N1CCN(CC(O)CN2C(=O)NC(C)(c3ccc(Br)cc3)C2=O)CC1.Cl (racemic) | – | 2.2 min⁻¹ | 0.167 µM | 184.22 s | 91.13 s | 3.1 min⁻¹ | 179.44 s | – | 3.1 min⁻¹ | 50% | Non-Toxic | – |
| CC1(c2ccc(Cl)cc2)NC(=O)N(CC(O)CN2CCN(c3ccccc3C#N)CC2)C1=O.Cl (racemic) | – | – | 0.25 µM | – | – | – | – | – | – | – | – | 140 to 190 |
